Assays:
Rattus norvegicus [1] = species on record: Rattus norvegicus; experiment: Effective dose of the required to inhibit symptoms produced by 8-OH-DPAT; format: functional
Summary of the method: (§1)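 Reserpinized male Wistar rats (reserpine 1 mg/kg sc, 18 h before), groups of 6. Compound given ip in 1% Tween 80 60 min before 8-OH-DPAT 5 mg/kg sc. FBP/FT rated 0–3 at 3, 6, 9, 12 and 15 min after agonist, summed (max 15). Mean ± SEM; Newman–Keuls test; ED50 with range.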

Rattus norvegicus [2] = species on record: Rattus norvegicus; experiment: Induction of behavioral syndrome(FT: forepaw treading) by the compound in reserpine pretreated rats at a dose of 8.; format: functional
Summary of the method: (§2)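 Male Wistar rats (260–300 g) were given reserpine 1 mg/kg sc in saline 18 h before testing. Test compound was then given alone ip as a 1% Tween 80 suspension (2 mL/kg). FBP and FT were each scored 0–3 and summed (maximum 15). n=6 per group; mean ± SEM; Newman–Keuls test.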

Rattus norvegicus [3] = experiment: Induction of LLR(lower lip retraction) by the compound in rats at a dose of 16 mg/kg; format: functional
Summary of the method: (§3)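 Male Wistar rats, groups of 6, given compound alone ip as 1% Tween 80 suspension. Lower incisor visibility scored 0/0.5/1 at 15, 30 and 45 min after dosing, summed (max 3 per rat). Mean ± SEM versus vehicle, Newman–Keuls test; ED50 with range.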

Rattus norvegicus [4] = species on record: Rattus norvegicus; experiment: Induction of behavioral syndrome(FBP: flat body posture) by the compound in reserpine pretreated rats at a dose of 8.; format: functional; summary of the method: as §2
Rattus norvegicus [5] = experiment: Effect on 8-OH-DPAT-Induced LLR(lower lip retraction) in rats at a dose of 8 mg/kg; format: functional
Summary of the method: (§4)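 Male Wistar rats, groups of 6. Compound given ip in 1% Tween 80 45 min before 8-OH-DPAT 1 mg/kg sc. Lower incisor visibility scored 0/0.5/1 at 15, 30 and 45 min after agonist, summed (max 3). Mean ± SEM; Newman–Keuls test; ED50 with range.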

[6] = target: T1, 5-hydroxytryptamine receptor 1A (Rattus norvegicus, UniProt P19327); experiment: Ability to displace [3H]8-OH-DPAT from 5-hydroxytryptamine 1A receptor
T1 sequence (P19327 whole entry): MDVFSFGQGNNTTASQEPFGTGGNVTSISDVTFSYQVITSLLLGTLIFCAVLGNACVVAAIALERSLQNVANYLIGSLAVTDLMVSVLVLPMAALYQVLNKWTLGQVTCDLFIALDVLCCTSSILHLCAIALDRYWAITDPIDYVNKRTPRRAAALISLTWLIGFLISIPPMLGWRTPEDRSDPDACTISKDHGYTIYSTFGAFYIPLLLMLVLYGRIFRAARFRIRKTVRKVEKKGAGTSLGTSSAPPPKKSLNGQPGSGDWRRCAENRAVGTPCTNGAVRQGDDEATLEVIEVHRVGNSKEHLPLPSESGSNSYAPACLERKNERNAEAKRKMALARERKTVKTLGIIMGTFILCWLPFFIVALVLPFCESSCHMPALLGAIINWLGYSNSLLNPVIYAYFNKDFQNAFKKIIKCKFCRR
Summary of the method: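 Rat hippocampal membranes, [3H]8-OH-DPAT radioligand. Ki from at least three competition experiments, each with 10–14 drug concentrations run in triplicate. Ki calculated with the Cheng–Prusoff equation.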

Rattus norvegicus [7] = species on record: Rattus norvegicus; experiment: Effect on 8-OH-DAPT- induced behavioral syndrome(FT: forepaw treading) by the compound in reserpine pretreated rats at a dose of 4.; format: functional; summary of the method: as §1
Rattus norvegicus [8] = experiment: Induction of LLR(lower lip retraction) by the compound in rats at a dose of 8 mg/kg; format: functional; summary of the method: as §3
Rattus norvegicus [9] = species on record: Rattus norvegicus; experiment: Effect on 8-OH-DAPT- induced behavioral syndrome(FT: forepaw treading) by the compound in reserpine pretreated rats at a dose of 16.; format: functional; summary of the method: as §1
Rattus norvegicus [10] = species on record: Rattus norvegicus; experiment: Effect on 8-OH-DAPT- induced behavioral syndrome(FT: forepaw treading) by the compound in reserpine pretreated rats at a dose of 8.; format: functional; summary of the method: as §1
Rattus norvegicus [11] = species on record: Rattus norvegicus; experiment: Induction of behavioral syndrome(FT: forepaw treading) by the compound in reserpine pretreated rats at a dose of 16.; format: functional; summary of the method: as §2
Rattus norvegicus [12] = experiment: Effect on 8-OH-DPAT-Induced LLR(lower lip retraction) in rats at a dose of 32 mg/kg; format: functional; summary of the method: as §4
Rattus norvegicus [13] = species on record: Rattus norvegicus; experiment: Effect on 8-OH-DAPT- induced behavioral syndrome(FBP: flat body posture) by the compound in reserpine pretreated rats at a dose of 4.; format: functional; summary of the method: as §1
Rattus norvegicus [14] = species on record: Rattus norvegicus; experiment: Induction of behavioral syndrome(FBP: flat body posture) by the compound in reserpine pretreated rats at a dose of 16.; format: functional
Summary of the method: (§5)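 Male Wistar rats (260–300 g), groups of 6, given reserpine 1 mg/kg sc 18 h before test. Compounds given ip as 1% Tween 80 suspension. FBP and FT rated 0–3 in 45-s sessions every 3 min, starting 3 min after dosing. Score summed over 5 periods (max 15 per symptom). Mean ± SEM; Newman–Keuls test.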

Rattus norvegicus [15] = experiment: Effect on 8-OH-DPAT-Induced LLR(lower lip retraction) in rats at a dose of 16 mg/kg; format: functional; summary of the method: as §4
Rattus norvegicus [16] = species on record: Rattus norvegicus; experiment: Effect on 8-OH-DAPT- induced behavioral syndrome(FBP: flat body posture) by the compound in reserpine pretreated rats at a dose of 16.; format: functional; summary of the method: as §1
Rattus norvegicus [17] = species on record: Rattus norvegicus; experiment: Dose inhibiting 8-OH-DPAT-induced behavioral syndrome(FBP: flat body posture) by the compound in reserpine pretreated rats.
Rattus norvegicus [18] = species on record: Rattus norvegicus; experiment: Induction of behavioral syndrome(FT: forepaw treading) by the compound in reserpine pretreated rats at a dose of 4.; format: functional; summary of the method: as §2
Rattus norvegicus [19] = species on record: Rattus norvegicus; experiment: Effect on 8-OH-DAPT- induced behavioral syndrome(FBP: flat body posture) by the compound in reserpine pretreated rats at a dose of 8.; format: functional; summary of the method: as §1
Rattus norvegicus [20] = species on record: Rattus norvegicus; experiment: Dose Inducing behavioral syndrome(FT: forepaw treading) by the compound in reserpine pretreated rats.; format: functional; summary of the method: as §5
Rattus norvegicus [21] = species on record: Rattus norvegicus; experiment: Induction of behavioral syndrome(FBP: flat body posture) by the compound in reserpine pretreated rats at a dose of 4.; format: functional; summary of the method: as §2
Rattus norvegicus [22] = experiment: Induction of LLR(lower lip retraction) by the compound in rats at a dose of 32 mg/kg; format: functional; summary of the method: as §3
Rattus norvegicus [23] = species on record: Rattus norvegicus; experiment: Induction of behavioral syndrome(FBP: flat body posture) by the compound in reserpine pretreated rats at a dose of 32; FBP mean score; format: functional; summary of the method: as §2
Rattus norvegicus [24] = species on record: Rattus norvegicus; experiment: Induction of behavioral syndrome(FT: forepaw treading) by the compound in reserpine pretreated rats at a dose of 16; FT mean score; format: functional; summary of the method: as §2
Rattus norvegicus [25] = species on record: Rattus norvegicus; experiment: Induction of behavioral syndrome(FT: forepaw treading) by the compound in reserpine pretreated rats at a dose of 32; FT mean score; format: functional; summary of the method: as §2
Rattus norvegicus [26] = species on record: Rattus norvegicus; experiment: Dose Inducing behavioral syndrome(FBP: flat body posture) by the compound in reserpine pretreated rats; format: functional; summary of the method: as §5
Rattus norvegicus [27] = experiment: Induction of LLR(lower lip retraction) by the compound in rats at a dose of 8 mg/kg; LLR score; format: functional; summary of the method: as §3
Rattus norvegicus [28] = species on record: Rattus norvegicus; experiment: Effect on 8-OH-DAPT- induced behavioral syndrome(FBP: flat body posture) by the compound in reserpine pretreated rats at a dose of 16; FBP mean score; format: functional; summary of the method: as §1
Rattus norvegicus [29] = species on record: Rattus norvegicus; experiment: Effective dose of the required to induce LLR(lower lip retraction); format: functional; summary of the method: as §3
Rattus norvegicus [30] = species on record: Rattus norvegicus; experiment: Effect on 8-OH-DAPT- induced behavioral syndrome(FBP: flat body posture) by the compound in reserpine pretreated rats at a dose of 32; FBP mean score; format: functional; summary of the method: as §1
Rattus norvegicus [31] = species on record: Rattus norvegicus; experiment: Induction of behavioral syndrome(FBP: flat body posture) by the compound in reserpine pretreated rats at a dose of 8; FBP mean score; format: functional; summary of the method: as §2
Rattus norvegicus [32] = species on record: Rattus norvegicus; experiment: Dose Inducing behavioral syndrome(FT: forepaw treading) by the compound in reserpine pretreated rats; format: functional; summary of the method: as §5
Rattus norvegicus [33] = species on record: Rattus norvegicus; experiment: Induction of behavioral syndrome(FBP: flat body posture) by the compound in reserpine pretreated rats at a dose of 16; FBP mean score; format: functional; summary of the method: as §5
Rattus norvegicus [34] = species on record: Rattus norvegicus; experiment: Induction of behavioral syndrome(FT: forepaw treading) by the compound in reserpine pretreated rats at a dose of 8; FT mean score; format: functional; summary of the method: as §2
Rattus norvegicus [35] = species on record: Rattus norvegicus; experiment: Effect on 8-OH-DAPT- induced behavioral syndrome(FBP: flat body posture) by the compound in reserpine pretreated rats at a dose of 8; FBP mean score; format: functional; summary of the method: as §1
Rattus norvegicus [36] = species on record: Rattus norvegicus; experiment: Effect on 8-OH-DAPT- induced behavioral syndrome(FT: forepaw treading) by the compound in reserpine pretreated rats at a dose of 32; FT mean score; format: functional; summary of the method: as §1
Rattus norvegicus [37] = species on record: Rattus norvegicus; experiment: Effect on 8-OH-DAPT- induced behavioral syndrome(FT: forepaw treading) by the compound in reserpine pretreated rats at a dose of 16; FT mean score; format: functional; summary of the method: as §1
Rattus norvegicus [38] = experiment: Induction of LLR(lower lip retraction) by the compound in rats at a dose of 4 mg/kg; LLR score; format: functional; summary of the method: as §3
Rattus norvegicus [39] = species on record: Rattus norvegicus; experiment: Effect on 8-OH-DAPT- induced behavioral syndrome(FT: forepaw treading) by the compound in reserpine pretreated rats at a dose of 8; FT mean score; format: functional; summary of the method: as §1
Rattus norvegicus [40] = experiment: Induction of LLR(lower lip retraction) by the compound in rats at a dose of 2 mg/kg; LLR score; format: functional; summary of the method: as §3

COc1ccccc1N1CCN(C2CCC(N3C(=O)[C@H]4CCCC[C@H]4C3=O)CC2)CC1 (stereo partly specified)
ED50 (Rattus norvegicus [1]): 20 mg/kg
FT mean score (Rattus norvegicus [2]): 0.2
LLR score (Rattus norvegicus [3]): 0.3
FBP mean score (Rattus norvegicus [4]): 0.1
LLR score (Rattus norvegicus [5]): 2.3
Ki [6]: 72 nM
FT mean score (Rattus norvegicus [7]): 9.2
LLR score (Rattus norvegicus [8]): 0.2
FT mean score (Rattus norvegicus [9]): 2
FT mean score (Rattus norvegicus [10]): 5.4
FT mean score (Rattus norvegicus [11]): 0.1
LLR score (Rattus norvegicus [12]): 1.1
FBP mean score (Rattus norvegicus [13]): 11.6
FBP mean score (Rattus norvegicus [14]): 0.1
LLR score (Rattus norvegicus [15]): 1.6
FBP mean score (Rattus norvegicus [16]): 3.2
ED50 (Rattus norvegicus [17]): 11 mg/kg
FT mean score (Rattus norvegicus [18]): 0.2
FBP mean score (Rattus norvegicus [19]): 9.8
ED50 (Rattus norvegicus [20]): 7.3 mg/kg
FBP mean score (Rattus norvegicus [21]): 0.2
LLR score (Rattus norvegicus [22]): 0.3

O=C1[C@H]2CCCC[C@H]2C(=O)N1CCCCN1CCc2ccccc2C1
FBP mean score (Rattus norvegicus [23]): 3.7
FT mean score (Rattus norvegicus [24]): 0.2
FT mean score (Rattus norvegicus [25]): 0.2
Ki [6]: 50 nM
ED50 (Rattus norvegicus [26]): > 32 mg/kg
LLR score (Rattus norvegicus [27]): 2.5
FBP mean score (Rattus norvegicus [28]): 13.3
ED50 (Rattus norvegicus [29]): 3.9 mg/kg
FBP mean score (Rattus norvegicus [30]): 11.7
FBP mean score (Rattus norvegicus [31]): 0.1
ED50 (Rattus norvegicus [32]): 17 mg/kg
FBP mean score (Rattus norvegicus [33]): 2.3
FT mean score (Rattus norvegicus [34]): 0.1
FBP mean score (Rattus norvegicus [35]): 14.6
FT mean score (Rattus norvegicus [36]): 6
FT mean score (Rattus norvegicus [37]): 7.7
LLR score (Rattus norvegicus [38]): 1.9
FT mean score (Rattus norvegicus [39]): 9.8
LLR score (Rattus norvegicus [40]): 1

Source: ChEMBL document CHEMBL1132488, “On the bioactive conformation of NAN-190 (1) and MP3022 (2), 5-HT(1A) receptor antagonists” (J Med Chem, 1999)
